Source: ChEMBL document CHEMBL4359812, “Nitric Oxide-Releasing Selective Estrogen Receptor Modulators: A Bifunctional Approach to Improve the Therapeutic Index” (J Med Chem, 2019)
The source made the active and inactive calls. The calls are words filed in the database; no cut-off is given here.

Assays:
[1] = Drug metabolism in pH 7.5 PBS assessed as nitric oxide release at 50 uM measured after 90 mins in presence of K3[Fe(CN)6] by 2,3-diaminonaphthalene-based fluorescence assay
How it was run: (§1)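 Compound incubated 90 min at 37 °C in PBS pH 7.5 alone, with human plasma, with 50 μM K3[Fe(CN)6], or with 5 mM L-cysteine. Nitrite reacted with 2,3-diaminonaphthalene under acid to give fluorescent naphthotriazole; HgCl2 added to release S-nitrosothiol-bound NO. Release given as % of 1 mol NO/mol compound; 3−4 experiments in duplicate (n = 6−8), mean ± SEM.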

[2] = Drug metabolism in pH 7.5 PBS assessed as S-nitroso-thiol level at 50 uM measured after 90 mins in presence of L-cysteine by 2,3-diaminonaphthalene-based fluorescence assay; how it was run: as §1
[3] = Drug metabolism in pH 7.5 PBS assessed as free nitrite level at 50 uM measured after 90 mins in presence of L-cysteine by 2,3-diaminonaphthalene-based fluorescence assay; how it was run: as §1
[4] = Drug metabolism in pH 7.5 PBS assessed as nitric oxide release at 50 uM measured after 90 mins in presence of L-cysteine by 2,3-diaminonaphthalene-based fluorescence assay; how it was run: as §1
[5] = Drug metabolism in pH 7.5 PBS assessed as nitric oxide release at 50 uM measured after 90 mins in presence of […] by 2,3-diaminonaphthalene-based fluorescence assay
[6] = (§2) Cytotoxicity against HUVEC assessed as cell viability at 50 uM measured after 24 hrs by celltiter-blue assay; format: cell-based; settings: human, HUVEC cells; read-out: Activity
How it was run: (§3)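 HUVEC grown in endothelial cell growth medium at 37 °C, seeded at 7 × 10^4 cells/well in 96-well plates, treated 24 h with test compound up to 50 μM, DMSO as control; viability read as in the group's earlier method.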

A2058 [7] = experiment: Antiproliferative activity against human A2058 cells assessed as cell viability at 50 uM measured after 24 hrs by celltiter-blue assay relative to control; format: functional; settings: A2058, 24 h, read-out: Activity
How it was run: (§4)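 Human melanoma cells seeded at 8.5 × 10^4 cells/well in 96-well plates and treated 24 h with test compound (up to 50 μM) against a DMSO control; viability read as in the group's earlier method. Three to five independent experiments (n = 9−15); mean ± SEM, ANOVA with Bonferroni post hoc test vs DMSO.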

Estrogen receptor = molecular target: T1, Estrogen receptor (Homo sapiens, UniProt P03372)
T1 sequence (P03372 whole entry): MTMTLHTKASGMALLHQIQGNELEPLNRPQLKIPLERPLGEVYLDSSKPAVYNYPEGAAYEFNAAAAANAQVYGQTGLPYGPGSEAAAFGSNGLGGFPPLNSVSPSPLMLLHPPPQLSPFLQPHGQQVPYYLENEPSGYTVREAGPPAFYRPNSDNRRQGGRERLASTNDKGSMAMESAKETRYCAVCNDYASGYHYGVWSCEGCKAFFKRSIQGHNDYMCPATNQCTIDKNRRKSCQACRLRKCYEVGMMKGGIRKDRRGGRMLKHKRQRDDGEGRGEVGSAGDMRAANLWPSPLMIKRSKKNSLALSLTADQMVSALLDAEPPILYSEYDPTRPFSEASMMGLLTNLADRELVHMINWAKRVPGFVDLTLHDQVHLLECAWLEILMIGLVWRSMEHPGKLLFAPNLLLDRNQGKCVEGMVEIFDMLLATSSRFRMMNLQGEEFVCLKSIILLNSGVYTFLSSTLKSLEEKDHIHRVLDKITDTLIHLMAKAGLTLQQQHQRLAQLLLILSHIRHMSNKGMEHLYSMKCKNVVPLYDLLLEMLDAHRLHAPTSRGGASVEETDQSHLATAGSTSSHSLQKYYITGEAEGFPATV

Estrogen receptor beta = Estrogen receptor beta (Homo sapiens, UniProt Q92731)
Sequence of Estrogen receptor beta (Q92731 whole entry): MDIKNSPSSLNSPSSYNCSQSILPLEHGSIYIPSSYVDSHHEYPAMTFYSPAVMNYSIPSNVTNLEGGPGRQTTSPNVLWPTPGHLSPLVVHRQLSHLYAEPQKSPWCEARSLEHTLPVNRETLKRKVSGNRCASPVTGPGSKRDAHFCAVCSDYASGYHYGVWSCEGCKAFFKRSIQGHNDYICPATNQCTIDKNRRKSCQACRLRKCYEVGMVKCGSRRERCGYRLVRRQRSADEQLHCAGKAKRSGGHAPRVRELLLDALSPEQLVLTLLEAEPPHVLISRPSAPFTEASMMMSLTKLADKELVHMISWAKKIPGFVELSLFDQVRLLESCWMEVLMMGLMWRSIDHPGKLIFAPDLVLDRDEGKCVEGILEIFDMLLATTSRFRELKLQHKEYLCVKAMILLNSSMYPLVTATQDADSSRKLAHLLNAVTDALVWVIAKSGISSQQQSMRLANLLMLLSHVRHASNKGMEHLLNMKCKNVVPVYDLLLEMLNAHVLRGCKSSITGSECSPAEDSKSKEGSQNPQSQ

[8] = Drug metabolism in human whole blood assessed as 5d formation measured after 6 hrs by HPLC analysis; format: ADME, tissue-based
How it was run: (§5)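 Compound incubated 0 to 6 h in human whole blood at 37 °C; proteins precipitated 1:2 (v/v); supernatant analysed by reversed-phase C18 HPLC at 254 nm, water/MeCN gradient with 0.1% TFA, 3.0 mL/min at 50 °C.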

[9] = Retention time of the compound in human whole blood by HPLC analysis; format: ADME, tissue-based; how it was run: as §5
[10] = Effect on ER/PI3K pathway in HUVEC assessed as upregulation of COX2 expression up to 20 uM measured after 24 hrs by Western blot analysis; format: ADME, cell-based; settings: human
How it was run: (§6)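 HUVEC treated 24 h with test compounds at various concentrations, with tamoxifen or 17β-estradiol as references, vs DMSO; COX-2 protein detected by Western blotting. Four independent experiments.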

MEL-JUSO [11] = experiment: Antiproliferative activity against human MelJuSo cells assessed as reduction in number of proliferating cells at 50 uM measured after 48 hrs by cell counting analysis; format: functional, cell-based
How it was run: (§7)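 A2058 cells plated at 0.5 × 10^6 (24 h) or 0.35 × 10^6 (48 h) per well, Mel-Juso at 0.6 × 10^6 or 0.45 × 10^6. After 24 h cells were treated with 0−50 μM, DMSO as control, then counted electronically after 24 or 48 h. Three independent experiments; mean ± SEM, ANOVA/Bonferroni vs DMSO.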

MCF7 [12] = experiment: Antiproliferative activity against human MCF7 cells assessed as cell viability at 50 uM measured after 24 hrs by celltiter-blue assay relative to control; format: functional; settings: MCF7, 24 h, read-out: Activity
How it was run: (§8)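 Breast adenocarcinoma lines: MCF-7 grown in Leibovitz's L-15 with 10% FCS and 1% pen/strep without CO2; MDA-MB-231 grown in DMEM with 10% FCS and 1% pen/strep at 5% CO2; both at 37 °C. Viability measured after 24 h treatment at 50 μM vs DMSO. Three independent experiments (n = 9); mean ± SEM, ANOVA/Bonferroni.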

MEL-JUSO [13] = experiment: Antiproliferative activity against human MelJuSo cells assessed as cell viability at 50 uM measured after 24 hrs by celltiter-blue assay relative to control; format: functional; settings: read-out: Activity; how it was run: as §4
[14] = Drug metabolism in human whole blood assessed as nitric oxide release measured after 6 hrs by HPLC analysis; format: ADME, tissue-based; how it was run: as §5
MDA-MB-231 [15] = experiment: Antiproliferative activity against human MDA-MB-231 cells assessed as cell viability at 50 uM measured after 24 hrs by celltiter-blue assay relative to control; format: functional; settings: MDA-MB-231, 24 h, read-out: Activity; how it was run: as §8
A2058 [16] = experiment: Antiproliferative activity against human A2058 cells assessed as reduction in number of proliferating cells at 50 uM measured after 48 hrs by cell counting analysis; format: functional, cell-based; how it was run: as §7
HUVEC [17] = experiment: as §2; format: cell-based; settings: human, huvec, 24 h, 50 µM; BLD = below limit of detection; how it was run: as §3
MEL-JUSO [18] = experiment: Antiproliferative activity against human MelJuSo cells assessed as reduction in number of proliferating cells at 25 uM measured after 48 hrs by cell counting analysis; format: functional, cell-based; how it was run: as §7
MEL-JUSO [19] = experiment: Antiproliferative activity against human MelJuSo cells assessed as reduction in cell viability measured after 24 hrs by celltiter-blue assay; format: functional, cell-based; how it was run: as §4
[20] = Effect on ER/PI3K pathway in HUVEC assessed as upregulation of COX2 expression measured after 24 hrs by Western blot analysis; format: ADME, cell-based; settings: human; how it was run: as §6
A2058 [21] = experiment: Antiproliferative activity against human A2058 cells assessed as reduction in cell viability measured after 24 hrs by celltiter-blue assay; format: functional, cell-based; settings: A2058, 24 h; how it was run: as §4
A2058 [22] = experiment: Antiproliferative activity against human A2058 cells assessed as reduction in number of proliferating cells at 25 uM measured after 48 hrs by cell counting analysis; format: functional, cell-based; how it was run: as §7
MCF7 [23] = experiment: Antiproliferative activity against human MCF7 cells assessed as reduction in number of proliferating cells measured after 48 hrs by cell counting analysis; format: functional, cell-based
How it was run: (§9)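 MCF-7 (L-15 with 10% FCS, no CO2) and MDA-MB-231 (DMEM with 10% FCS, 5% CO2) treated 48 h with test compound over a concentration range, DMSO as control; proliferating cells counted. Four independent experiments (n = 8); mean ± SEM, ANOVA with Bonferroni post hoc test vs DMSO.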

[24] = Stability of the compound in human whole blood measured after 6 hrs by HPLC analysis; format: ADME, tissue-based; how it was run: as §5
MDA-MB-231 [25] = experiment: Antiproliferative activity against human MDA-MB-231 cells assessed as reduction in number of proliferating cells measured after 48 hrs by cell counting analysis; format: functional, cell-based; how it was run: as §9
HUVEC [26] = experiment: Cytotoxicity against HUVEC assessed as reduction in cell viability measured after 24 hrs by celltiter-blue assay; format: cell-based; settings: Homo sapiens; how it was run: as §3
[27] = Effect on ER/PI3K pathway in HUVEC assessed as change COX2 expression up to 1 uM measured after 24 hrs by Western blot analysis; format: ADME, cell-based; settings: human; how it was run: as §6

Row | IC50 (Estrogen receptor) | IC50 (Estrogen receptor beta) | SMILES | Drug metabolism [1] | Drug metabolism [2] | Drug metabolism [3] | Drug metabolism [4] | viability at 50 µM (A2058 [7]) | viability at 50 µM (MEL-JUSO [13]) | other results
1 | > 5 µM | 0.2 µM | CS(=O)(=O)c1ccc(C(CCCCO[N+](=O)[O-])=C(c2ccc(F)cc2)c2ccc(F)cc2)cc1 | 2.5% | 3.4% | 0.4% | 3.8% | 106% | 101% | viability at 24 h, 50 µM [6]: 91.1%; Drug metabolism [8]: Metabolite_Detected; Retention_time [9]: 16.4 min; Activity [10]: Not Active; Activity (MEL-JUSO [11]): inactive; viability at 50 µM (MCF7 [12]): 82.8%; Drug metabolism [14]: Metabolite_Detected; viability at 50 µM (MDA-MB-231 [15]): 91.3%; Activity (A2058 [16]): inactive
2 | > 5 µM | 0.18 µM | CS(=O)(=O)c1ccc(C(CCCCO)=C(c2ccc(F)cc2)c2ccc(F)cc2)cc1 |  |  |  |  | 17% | 20.5% | Activity (HUVEC [17]): Bld; Activity (MEL-JUSO [18]): Active; EC50 (MEL-JUSO [19]): 34.9 µM; Retention_time [9]: 14.5 min; Activity [20]: Dose-dependent effect; EC50 (A2058 [21]): 39.9 µM; Activity (A2058 [22]): Active; viability at 50 µM (MCF7 [12]): 72.2%; Activity (MCF7 [23]): Dose-dependent effect; Stability [24]: Stable; Activity (MDA-MB-231 [25]): Dose-dependent effect; viability at 50 µM (MDA-MB-231 [15]): 86.4%; EC50 (HUVEC [26]): 19.6 µM
3 | > 5 µM | 1.5 µM | CS(=O)(=O)c1ccc(C(CCCO)=C(c2ccccc2)c2ccccc2)cc1 |  |  |  |  | 63% | 52.7% | 
4 | > 5 µM | 1.4 µM | CS(=O)(=O)c1ccc(C(CCCCO)=C(c2ccccc2)c2ccccc2)cc1 |  |  |  |  | 106% | 68.6% | 
5 | > 5 µM | 1.3 µM | CS(=O)(=O)c1ccc(C(CCCCO[N+](=O)[O-])=C(c2ccccc2)c2ccccc2)cc1 | 1.1% | 0.4% | 0.9% | 0.5% | 120% | 87.1% | Drug metabolism [5]: 0.1%

Further lines, the compound ahead of its results:

Row | SMILES | IC50 (Estrogen receptor) | IC50 (Estrogen receptor beta) | Drug metabolism [1] | Drug metabolism [2] | Drug metabolism [3] | Drug metabolism [4] | viability at 50 µM (A2058 [7]) | viability at 50 µM (MEL-JUSO [13]) | other results
6 | CC(=O)Oc1ccccc1C(=O)Oc1ccc(CO[N+](=O)[O-])cc1 |  |  | 0.2% | 3.6% | 0.8% | 4.4% |  |  | 
7 | O=S(=O)(NO)c1ccccc1 |  |  | 48.3% | 3.3% | 0.3% | 3.6% |  |  | Drug metabolism [5]: 33.5%
8 | CS(=O)(=O)c1ccc(C(CCCO)=C(c2ccc(F)cc2)c2ccc(F)cc2)cc1 | > 5 µM | 3 µM |  |  |  |  | 47.6% | 31.4% | EC50 (MEL-JUSO [19]): 36.3 µM; EC50 (A2058 [21]): 27.5 µM
9 | CS(=O)(=O)c1ccc(C(CCCO[N+](=O)[O-])=C(c2ccc(F)cc2)c2ccc(F)cc2)cc1 | > 5 µM | > 5 µM | 0.1% | 1.9% | 0.1% | 2% | 107% | 91.5% | Drug metabolism [5]: 2.2%
10 | CS(=O)(=O)c1ccc(C(CCCO[N+](=O)[O-])=C(c2ccccc2)c2ccccc2)cc1 | > 5 µM | 2.7 µM | 1.5% | 1.3% | 0.7% | 2% | 117% | 96.5% | 
11 | CCCCC(=C(c1ccc(F)cc1)c1ccc(F)cc1)c1ccc(S(C)(=O)=O)cc1 |  |  |  |  |  |  | 117% | 75.4% | 
12 | CC/C(=C(\c1ccccc1)c1ccc(OCCN(C)C)cc1)c1ccccc1 [TAMOXIFEN] |  |  |  |  |  |  | 1.8% | 1% | Activity [27]: Active; EC50 (MEL-JUSO [19]): 14.6 µM; EC50 (A2058 [21]): 12.5 µM
